ChEMBL document CHEMBL4842338, “System-oriented optimization of multi-target 2,6-diaminopurine derivatives: Easily accessible broad-spectrum antivirals active against flaviviruses, influenza virus and SARS-CoV-2” (Eur J Med Chem, 2021)

Experiments:
SARS-CoV-2 [1] = experiment: Antiviral activity against SARS-COV 2 infected in human Huh-7 cells; assay type: functional, organism-based; conditions: Severe acute respiratory syndrome coronavirus 2, Huh-7
Calu-3 = experiment: (§1) Cytotoxicity against human Calu-3 cells infected with SARS-COV-2 by celltiter-glo luminescent cell viability assay; assay type: cell-based; conditions: calu-3
How it was run: (§2)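 Compound-exposed cells assessed by CellTiter-Glo luminescence versus DMSO control; CC50 from dose-response.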

[2] = Selectivity index, ratio of CC50 for human Calu-3 cells infected with SARS-COV-2 to IC50 for SARS-COV 2 infected in human Calu-3 cells; assay type: toxicity, cell-based; conditions: read-out: Selectivity Index
SARS-CoV-2 [3] = experiment: Antiviral activity against SARS-COV 2 infected in monkey Vero E6 cells assessed as inhibition of viral replication at MOI of 0.01 and incubated after 2 hrs post infection for 48 hrs by direct yield reduction assay; assay type: functional, organism-based; conditions: Severe acute respiratory syndrome coronavirus 2, Vero C1008
Huh-7 = experiment: Cytotoxicity against human Huh-7 cells infected with SARS-COV-2 assessed as reduction in cell viability by celltiter-glo luminescent cell viability assay; assay type: cell-based; conditions: huh-7; how it was run: as §2
SARS-CoV-2 [4] = experiment: Antiviral activity against SARS-COV 2 infected in African green monkey Vero E6 cells; assay type: functional, organism-based; conditions: Severe acute respiratory syndrome coronavirus 2, Vero C1008
[5] = Selectivity index, ratio of CC50 for African green monkey Vero E6 cells infected with SARS-COV-2 to IC50 for SARS-COV 2 infected in monkey Vero E6 cells; assay type: toxicity, cell-based, Vero C1008; conditions: read-out: Selectivity Index
SARS-CoV-2 [6] = experiment: Antiviral activity against SARS-COV 2 infected in human Calu-3 cells assessed as inhibition of viral replication at MOI of 0.01 and incubated after 2 hrs post infection for 48 hrs by direct yield reduction assay; assay type: functional, organism-based; conditions: Severe acute respiratory syndrome coronavirus 2, Calu-3
[7] = Selectivity index, ratio of CC50 for human Caco-2 cells infected with SARS-COV-2 to IC50 of SARS-COV 2 infected in human Caco-2 cells; assay type: toxicity, cell-based; conditions: read-out: Selectivity Index
SARS-CoV-2 [8] = experiment: Antiviral activity against SARS-COV 2 infected in human Huh-7 cells assessed as inhibition of viral replication at MOI of 0.01 and incubated after 2 hrs post infection for 48 hrs by direct yield reduction assay; assay type: functional, organism-based; conditions: Severe acute respiratory syndrome coronavirus 2, Huh-7
SARS-CoV-2 [9] = experiment: Antiviral activity against SARS-COV 2 infected in human Caco-2 cells; assay type: functional, organism-based; conditions: Severe acute respiratory syndrome coronavirus 2, Caco-2
[10] = Selectivity index, ratio of CC50 for human Huh-7 cells infected with SARS-COV-2 to IC50 for SARS-COV 2 infected in human Huh-7; assay type: toxicity; conditions: read-out: Selectivity Index
Caco-2 = experiment: Cytotoxicity against human Caco2 cells infected with SARS-COV-2 assessed as reduction in cell viability by celltiter-glo luminescent cell viability assay; assay type: cell-based; how it was run: as §2
SARS-CoV-2 [11] = experiment: Antiviral activity against SARS-COV 2 infected in human Caco-2 cells assessed as inhibition of viral replication at MOI of 0.01 and incubated after 2 hrs post infection for 48 hrs by immunodetection assay; assay type: functional, organism-based; conditions: Severe acute respiratory syndrome coronavirus 2, Caco-2
Vero C1008 = experiment: (§3) Cytotoxicity against African green monkey Vero E6 cells infected with SARS-COV-2 by celltiter-glo luminescent cell viability assay; assay type: cell-based; conditions: chlorocebus sabaeus, vero c1008; how it was run: as §2
SARS-CoV-2 [12] = experiment: Antiviral activity against SARS-COV 2 infected in human Calu-3 cells assessed as inhibition of viral replication at MOI of 0.01 followed by removal of test compound after cell virus adsorption incubated for 72 hrs by ENTRY-DYRA method; assay type: functional, organism-based; conditions: Severe acute respiratory syndrome coronavirus 2, Calu-3, 72 h
[13] = as §1; assay type: cell-based; conditions: Calu-3 cells infected with SARS-COV-2; how it was run: as §2
[14] = Selectivity index, ratio of CC50 for human Huh-7 cells to IC50 for Zika virus H/PF/2013 infected in pre-seeded Huh-7 cells assessed as inhibition of viral replication incubated for 72 hrs by immunodetection based direct yield reduction assay; assay type: toxicity, cell-based; conditions: read-out: Selectivity Index
How it was run: (§4)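 Direct yield reduction in Huh7 cells (7000/well), infected with 50 TCID₅₀ of DENV or ZIKV, or 25 TCID₅₀ of WNV. Adsorption 1 h at 37 °C, then virus removed and serial compound dilutions added. Incubated 72 h (DENV, ZIKV) or 48 h (WNV). Viral antigen immunodetected on the monolayer. IC₅₀ by non-linear regression, mean of three experiments. SI = CC₅₀ (Huh7, CellTiter-Glo luminescence)/IC₅₀.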

[15] = Cytotoxicity against human A549 cells assessed as reduction in cell viability measured after 24 hrs by MTT assay; assay type: cell-based; conditions: A549 cells
West Nile virus [16] = experiment: Antiviral activity against West Nile virus lineage 1 (Italy/2009) infected in pre-seeded Huh-7 cells assessed as inhibition of viral replication incubated for 48 hrs by immunodetection based direct yield reduction assay; assay type: functional, organism-based; conditions: West Nile virus, lineage 1 (Italy/2009), Huh-7, 48 h; read-out: IC50
[17] = Selectivity index, ratio of CC50 for human Huh-7 cells to IC50 for West Nile virus lineage 1 (Italy/2009) infected in pre-seeded Huh-7 cells assessed as inhibition of viral replication incubated for 48 hrs by immunodetection based direct yield reduction assay; assay type: toxicity, cell-based; conditions: read-out: Selectivity Index; how it was run: as §4
[18] = Cytotoxicity against human Huh-7 cells assessed as reduction in cell viability by Celltiter-Glo luminescent cell viability assay; assay type: cell-based; conditions: Huh-7 cells; how it was run: as §2
Zika virus [19] = experiment: Antiviral activity against Zika virus H/PF/2013 infected in pre-seeded Huh-7 cells assessed as inhibition of viral replication incubated for 72 hrs by immunodetection based direct yield reduction assay; assay type: functional, organism-based; conditions: H/PF/2013, Huh-7, 72 h; how it was run: as §4
West Nile virus [20] = experiment: Antiviral activity against West Nile virus lineage 1 (Italy/2009) infected in pre-seeded Huh-7 cells assessed as inhibition of viral replication incubated for 48 hrs by immunodetection based plaque reduction assay; assay type: functional, organism-based; conditions: Huh-7, 48 h
[21] = Selectivity index, ratio of CC50 for human Huh-7 cells to IC50 for Zika virus H/PF/2013 infected in pre-seeded Huh-7 cells assessed as inhibition of viral replication incubated for 72 hrs by immunodetection based plaque reduction assay; assay type: toxicity, cell-based; conditions: read-out: Selectivity Index
[22] = Selectivity index, ratio of CC50 for human Huh-7 cells to IC50 for West Nile virus lineage 1 (Italy/2009) infected in pre-seeded Huh-7 cells assessed as inhibition of viral replication incubated for 48 hrs by immunodetection based plaque reduction assay; assay type: toxicity, cell-based; conditions: read-out: Selectivity Index
Zika virus [23] = experiment: Antiviral activity against Zika virus H/PF/2013 infected in pre-seeded Huh-7 cells assessed as inhibition of viral replication incubated for 72 hrs by immunodetection based secondary yield reduction assay; assay type: functional, organism-based; conditions: H/PF/2013, Huh-7, 72 h
[24] = Selectivity index, ratio of CC50 for human A549 cells to IC50 for Influenza A Puerto Rico/8/34/H1N1 infected in human A549 cells; assay type: toxicity, cell-based; conditions: read-out: Selectivity Index
How it was run: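 MDCK or A549 cells (2.5 × 10⁵/well) infected with A/Puerto Rico/8/34 H1N1 for 1 h at 37 °C, then washed. Compound (0.5–20 μM) added in 2% FBS medium for 24 h, with DMSO final ≤0.2%. Virus in supernatants read by hemagglutination. CC₅₀ by MTT (2 × 10⁴ cells/well, same concentrations, 24 h, absorbance 570 nm). SI = CC₅₀/IC₅₀.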

dengue virus type 2 [25] = experiment: Antiviral activity against Dengue virus serotype 2 New Guinea C infected in pre-seeded Huh-7 cells assessed as inhibition of viral replication incubated for 72 hrs by immunodetection based plaque reduction assay; assay type: functional, organism-based; conditions: Huh-7, 72 h
[26] = Selectivity index, ratio of CC50 for human Huh-7 cells to IC50 for Dengue virus serotype 2 New Guinea C infected in pre-seeded Huh-7 cells assessed as inhibition of viral replication incubated for 72 hrs by immunodetection based plaque reduction assay; assay type: toxicity, cell-based; conditions: read-out: Selectivity Index
[27] = Selectivity index, ratio of CC50 for human Huh-7 cells to IC50 for Dengue virus serotype 2 New Guinea C infected in pre-seeded Huh-7 cells assessed as inhibition of viral replication incubated for 72 hrs by immunodetection based direct yield reduction assay; assay type: toxicity, cell-based; conditions: read-out: Selectivity Index; how it was run: as §4
dengue virus type 2 [28] = experiment: Antiviral activity against Dengue virus serotype 2 New Guinea C infected in pre-seeded Huh-7 cells assessed as inhibition of viral replication incubated for 72 hrs by immunodetection based direct yield reduction assay; assay type: functional, organism-based; conditions: Dengue virus, New Guinea C, Huh-7, 72 h; read-out: IC50
Zika virus [29] = experiment: Antiviral activity against Zika virus H/PF/2013 infected in pre-seeded Huh-7 cells assessed as inhibition of viral replication incubated for 72 hrs by immunodetection based plaque reduction assay; assay type: functional, organism-based; conditions: H/PF/2013, Huh-7, 72 h
Influenza A virus [30] = experiment: Antiviral activity against Influenza A Puerto Rico/8/34/H1N1 infected in human A549 cells assessed as inhibition of viral replication after 24 hrs by hemagglutination assay; assay type: functional, organism-based; conditions: A/Puerto Rico/8/1934(H1N1), A549, 24 h
[31] = Selectivity index, ratio of CC50 for human Huh-7 cells to IC50 for Zika virus H/PF/2013 infected in pre-seeded Huh-7 cells assessed as inhibition of viral replication incubated for 72 hrs by immunodetection based secondary yield reduction assay; assay type: toxicity, cell-based; conditions: read-out: Selectivity Index
[32] = as §3; assay type: cell-based, Vero C1008; conditions: chlorocebus sabaeus, Vero E6 cells infected with SARS-COV-2; how it was run: as §2
[33] = Cytotoxicity against MDCK cells assessed as reduction in cell viability measured after 24 hrs by MTT assay; assay type: cell-based, Canis lupus familiaris; conditions: dog, MDCK cells
[34] = Selectivity index, ratio of CC50 for human Huh-7 cells to IC50 for Dengue virus serotype 2 New Guinea C infected in pre-seeded Huh-7 cells assessed as inhibition of viral replication incubated for 72 hrs by immunodetection based secondary yield reduction assay; assay type: toxicity, cell-based; conditions: read-out: Selectivity Index
Influenza A virus [35] = experiment: Antiviral activity against Influenza A Puerto Rico/8/34/H1N1 infected in MDCK cells assessed as inhibition of viral replication measured in supernatants of infected cells after 24 hrs by hemagglutination assay; assay type: functional, organism-based; conditions: A/Puerto Rico/8/1934(H1N1)

With `CCC(CC)COC(=O)[C@H](C)N[P@](=O)(OC[C@H]1O[C@@](C#N)(c2ccc3c(N)ncnn23)[C@H](O)[C@@H]1O)Oc1ccccc1` [REMDESIVIR] the IC50 (SARS-CoV-2 [1]) was 2 nM, the CC50 (Calu-3) was 97 µM and the selectivity ratio [2] was 882. It also gave an IC50 (SARS-CoV-2 [3]) of 6 µM, a CC50 (Huh-7) of 77 µM and an IC50 (SARS-CoV-2 [4]) of 26.9 µM. The selectivity ratio [5] was 28, the IC50 (SARS-CoV-2 [6]) was 110 nM and the selectivity ratio [7] was 8000. For the same compound, the IC50 (SARS-CoV-2 [8]) was 4 nM, the IC50 (SARS-CoV-2 [9]) was 380 nM and the selectivity ratio [10] was 19200. It also gave a CC50 (Caco-2) of 80 µM, an IC50 (SARS-CoV-2 [11]) of 10 nM and a CC50 (Vero C1008) of 166 µM.

In the case of `CN(C)C(=O)COC(=O)Cc1ccc(OC(=O)c2ccc(NC(=N)N)cc2)cc1` [CAMOSTAT], the IC50 (SARS-CoV-2 [12]) is reported as 40 nM, the CC50 [13] is reported as 200 µM and the selectivity ratio [2] is reported as 243. It also gave an IC50 (SARS-CoV-2 [6]) of 820 nM.

In the case of `NC(=O)c1ncn([C@@H]2O[C@H](CO)[C@@H](O)[C@H]2O)n1` [RIBAVIRIN], the selectivity ratio at 72 h [14] is reported as 53, the CC50 at 24 h [15] is reported as greater than 50 µM and the IC50 (SARS-CoV-2 [3]) is reported as 110 µM. For the same compound, the IC50 (West Nile virus [16]) was 9.5 µM, the selectivity ratio at 48 h [17] was 21 and the CC50 [18] was 200 µM. For the same compound, the IC50 (Zika virus [19]) was 3.8 µM, the IC50 (West Nile virus [20]) was 6.7 µM and the selectivity ratio at 72 h [21] was 91. The selectivity ratio at 48 h [22] was 30, the IC50 (Zika virus [23]) was 4.4 µM and the selectivity ratio [24] was greater than 1.3. The IC50 (dengue virus type 2 [25]) was 4.1 µM, the selectivity ratio at 72 h [26] was 49 and the selectivity ratio at 72 h [27] was 26. For the same compound, the IC50 (dengue virus type 2 [28]) was 7.6 µM, the IC50 (Zika virus [29]) was 2200 nM and the IC50 (Influenza A virus [30]) was 37.4 µM. It also gave a selectivity ratio at 72 h [31] of 45, a CC50 [32] greater than 400 µM and a CC50 at 24 h [33] greater than 50 µM. The selectivity ratio at 72 h [34] was 50 and the IC50 (Influenza A virus [35]) was 9.5 µM.
